In brackets after ≈: the same amount, converted by molar mass.

What all share (assay type): functional
Assay [1] concerns Candida albicans. Nature of the assay: Antifungal activity against Candida albicans ATCC 44859 after 48 hrs by microdilution method. Particulars: ATCC 44859, 48 h. The gist of the method: (§1)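 Yeasts held on Sabouraud dextrose agar. MIC by NCCLS M27-A broth microdilution in RPMI 1640 with L-glutamine, buffered with 0.165 M MOPS to pH 7.0. Compounds in DMSO (≤2% final), twofold dilutions 500–0.48. Final inoculum 5 × 10³ ± 0.2 cfu mL⁻¹. Incubated at 35 °C; absorbance at 540 nm read at 24 and 48 h. MIC is 80% growth inhibition versus control; run twice in duplicate.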
(Dilution methods test growth across graded concentrations, often in twofold steps.)

The test system of assay [2] is Candida albicans. Put plainly: Antifungal activity against Candida albicans ATCC 90028 after 24 hrs by microdilution method. Particulars: ATCC 90028, 24 h. The gist of the method:
as §1

For assay [3], the system named is Candida albicans. Put plainly: Antifungal activity against Candida albicans ATCC 90028 after 48 hrs by microdilution method. Particulars: ATCC 90028, 48 h. In short, it runs like this:
as §1

Assay [4] relates to Candida parapsilosis. Nature of the assay: Antifungal activity against Candida parapsilosis ATCC 22019 after 24 hrs by microdilution method. Particulars: Lodderomyces parapsilosis, ATCC 22019, 24 h. In short, it runs like this:
as §1

Assay [5] relates to Candida parapsilosis. Nature of the assay: Antifungal activity against Candida parapsilosis ATCC 22019 after 48 hrs by microdilution method. Conditions: Lodderomyces parapsilosis, ATCC 22019, 48 h. The gist of the method: as §1
The subject of assay [6] is Pichia kudriavzevii. Put plainly: Antifungal activity against Candida krusei ATCC 6258 after 24 hrs by microdilution method. Particulars: ATCC 6258, 24 h. The gist of the method: as §1
For assay [7], the system named is Pichia kudriavzevii. Nature of the assay: Antifungal activity against Candida krusei ATCC 6258 after 48 hrs by microdilution method. Particulars: ATCC 6258, 48 h. The gist of the method: as §1
Assay [8] deals with Pichia kudriavzevii. Nature of the assay: Antifungal activity against Candida krusei E28 after 24 hrs by microdilution method. Conditions: E28, 24 h. In short, it runs like this:
as §1

Assay [9] concerns Pichia kudriavzevii. Nature of the assay: Antifungal activity against Candida krusei E28 after 48 hrs by microdilution method. Conditions: E28, 48 h. In short, it runs like this: as §1
Assay [10] deals with Candida tropicalis. Put plainly: Antifungal activity against Candida tropicalis 156 after 24 hrs by microdilution method. Particulars: Candida tropicalis, 156, 24 h. In short, it runs like this:
as §1

For assay [11], the system named is Candida tropicalis. Nature of the assay: Antifungal activity against Candida tropicalis 156 after 48 hrs by microdilution method. Particulars: Candida tropicalis, 156, 48 h. The gist of the method:
as §1

In assay [12] the test system is Nakaseomyces glabratus. Nature of the assay: Antifungal activity against Candida glabrata 20/I after 24 hrs by microdilution method. In short, it runs like this: as §1
The test system of assay [13] is Nakaseomyces glabratus. Nature of the assay: Antifungal activity against Candida glabrata 20/I after 48 hrs by microdilution method. The gist of the method: as §1
Assay [14] relates to Clavispora lusitaniae. Put plainly: Antifungal activity against Candida lusitaniae 2446/I after 24 hrs by microdilution method. In short, it runs like this:
as §1

Assay [15] relates to Clavispora lusitaniae. Put plainly: Antifungal activity against Candida lusitaniae 2446/I after 48 hrs by microdilution method. In short, it runs like this: as §1
The test system of assay [16] is Trichosporon beigelii. Put plainly: Antifungal activity against Trichosporon beigelii 1188 after 24 hrs by microdilution method. Conditions: Trichosporon beigelii, 1188, 24 h. The gist of the method:
as §1

Assay [17] concerns Trichosporon beigelii. Nature of the assay: Antifungal activity against Trichosporon beigelii 1188 after 48 hrs by microdilution method. Conditions: Trichosporon beigelii, 1188, 48 h. The gist of the method:
as §1

Assay [18] relates to Aspergillus fumigatus. Put plainly: Antifungal activity against Aspergillus fumigatus 231 after 24 hrs by microdilution method. Conditions: Aspergillus fumigatus, 231, 24 h. In short, it runs like this:
(§2)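 Filamentous strains held on Sabouraud dextrose agar. NCCLS M27-A broth microdilution in RPMI 1640 with L-glutamine and 0.165 M MOPS, pH 7.0. DMSO diluent ≤2% final; twofold dilutions 500–0.48. Inoculum 5 × 10³ ± 0.2 cfu mL⁻¹ final.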

In assay [19] the test system is Aspergillus fumigatus. Put plainly: Antifungal activity against Aspergillus fumigatus 231 after 48 hrs by microdilution method. Particulars: Aspergillus fumigatus, 231, 48 h. The gist of the method: as §2
Assay [20] concerns Lichtheimia corymbifera. Nature of the assay: Antifungal activity against Absidia corymbifera 272 after 24 hrs by microdilution method. Conditions: Lichtheimia corymbifera, 272, 24 h. In short, it runs like this:
as §2

Assay [21] relates to Lichtheimia corymbifera. Put plainly: Antifungal activity against Absidia corymbifera 272 after 48 hrs by microdilution method. Conditions: Lichtheimia corymbifera, 272, 48 h. The gist of the method: as §2
Assay [22] concerns Trichophyton mentagrophytes. Put plainly: Antifungal activity against Trichophyton mentagrophytes 445 after 72 hrs by microdilution method. Conditions: Trichophyton mentagrophytes, 445, 72 h. The gist of the method:
(§3)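 Dermatophyte held on Sabouraud dextrose agar. M27-A microdilution in MOPS-buffered (0.165 M, pH 7.0) RPMI 1640 with L-glutamine. DMSO ≤2% final; twofold dilutions 500–0.48. Inoculum 5 × 10³ ± 0.2 cfu mL⁻¹ final. Incubated at 35 °C; MIC read visually at 72 and 120 h as 80% inhibition of control growth; determined twice in duplicate.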

The subject of assay [23] is Trichophyton mentagrophytes. Put plainly: Antifungal activity against Trichophyton mentagrophytes 445 after 120 hrs by microdilution method. Conditions: Trichophyton mentagrophytes, 445, 120 h. The gist of the method:
as §3

For assay [24], the system named is Candida albicans. Nature of the assay: Antifungal activity against Candida albicans ATCC 44859 after 24 hrs by microdilution method. Particulars: ATCC 44859, 24 h. The gist of the method: as §1

In general, MIC80 refers to the lowest concentration that inhibits either 80% of growth or 80% of the strains tested, depending on the study. High values mean weaker potency, low ones greater potency. For `O=C1OC(COc2cccc(Br)c2)C=C1c1ccc(Br)cc1` (stereo not drawn), the MIC80 in assay [1] turned out to be 1.95 µM (≈ 0.827 µg/mL); in assay [2] it was 3.9 µM (≈ 1.65 µg/mL); in [3], 7.81 µM (≈ 3.31 µg/mL); in assay [4], 7.81 µM (≈ 3.31 µg/mL); in assay [5], 31.2 µM (≈ 13.3 µg/mL); in [6], 7.81 µM (≈ 3.31 µg/mL). Moreover, the MIC80 in [7] came to 15.6 µM (≈ 6.62 µg/mL); in assay [8], 7.81 µM (≈ 3.31 µg/mL); in assay [9], 15.6 µM (≈ 6.62 µg/mL); in assay [10] it was 7.81 µM (≈ 3.31 µg/mL); in assay [11] it was 15.6 µM (≈ 6.62 µg/mL); in assay [12], 1.95 µM (≈ 0.827 µg/mL). Also, the MIC80 in assay [13] came out at 1.95 µM (≈ 0.827 µg/mL); in assay [14], 7.81 µM (≈ 3.31 µg/mL); in assay [15], 15.6 µM (≈ 6.62 µg/mL); in [16] it was 7.81 µM (≈ 3.31 µg/mL); in assay [17], 62.5 µM (≈ 26.5 µg/mL); in assay [18], 3.9 µM (≈ 1.65 µg/mL). Moreover, the MIC80 in assay [19] was 15.6 µM (≈ 6.62 µg/mL); in assay [20], 31.2 µM (≈ 13.3 µg/mL); in assay [21], 62.5 µM (≈ 26.5 µg/mL); in [22], 1.95 µM (≈ 0.827 µg/mL); in assay [23], 1.95 µM (≈ 0.827 µg/mL); in assay [24] it was 0.97 µM (≈ 0.411 µg/mL).

With `O=C1OC(COc2ccc(O)cc2)C=C1c1ccc(Br)cc1` (stereo not drawn), the MIC80 turned out to be 1.95 µM (≈ 0.704 µg/mL) in [1]; 1.95 µM (≈ 0.704 µg/mL) in assay [2]; 3.9 µM (≈ 1.41 µg/mL) in assay [3]; 7.81 µM (≈ 2.82 µg/mL) in assay [4]; 15.6 µM (≈ 5.64 µg/mL) in [5]; 7.81 µM (≈ 2.82 µg/mL) in assay [6]. For the same molecule, the MIC80 in assay [7] stood at 15.6 µM (≈ 5.64 µg/mL); in assay [8] it was 7.81 µM (≈ 2.82 µg/mL); in [9], 15.6 µM (≈ 5.64 µg/mL); in [10], 7.81 µM (≈ 2.82 µg/mL); in [11], 7.81 µM (≈ 2.82 µg/mL); in assay [12], 1.95 µM (≈ 0.704 µg/mL). For the same molecule, the MIC80 in [13] is 1.95 µM (≈ 0.704 µg/mL); in assay [14], 3.9 µM (≈ 1.41 µg/mL); in assay [15], 7.81 µM (≈ 2.82 µg/mL); in assay [16], 7.81 µM (≈ 2.82 µg/mL); in assay [17], 15.6 µM (≈ 5.64 µg/mL); in [18], 1.95 µM (≈ 0.704 µg/mL). The MIC80 worked out at 7.81 µM (≈ 2.82 µg/mL) in assay [19]; 15.6 µM (≈ 5.64 µg/mL) in [20]; 62.5 µM (≈ 22.6 µg/mL) in assay [21]; 1.95 µM (≈ 0.704 µg/mL) in assay [22]; 1.95 µM (≈ 0.704 µg/mL) in assay [23]; 0.97 µM (≈ 0.35 µg/mL) in assay [24].

Take `C[C@@H]1[C@H](O)[C@@H](C)/C=C/C=C/C=C/C=C/C=C/C=C/C=C/[C@H](O[C@@H]2O[C@H](C)[C@@H](O)[C@H](N)[C@@H]2O)C[C@@H]2O[C@](O)(C[C@@H](O)C[C@@H](O)[C@H](O)CC[C@@H](O)C[C@@H](O)CC(=O)O[C@H]1C)C[C@H](O)[C@H]2C(=O)O` [AMPHOTERICIN B]: the MIC95 turned out to be 0.06 µM (≈ 0.0554 µg/mL) in assay [1]; 0.07 µM (≈ 0.0647 µg/mL) in assay [2]; 0.14 µM (≈ 0.129 µg/mL) in assay [3]; 0.03 µM (≈ 0.0277 µg/mL) in assay [4]; 0.14 µM (≈ 0.129 µg/mL) in assay [5]; 0.14 µM (≈ 0.129 µg/mL) in assay [6]. Moreover, the MIC95 was found to be 0.14 µM (≈ 0.129 µg/mL) in assay [7]; 0.14 µM (≈ 0.129 µg/mL) in assay [8]; 0.18 µM (≈ 0.166 µg/mL) in [9]; 0.09 µM (≈ 0.0832 µg/mL) in [10]; 0.11 µM (≈ 0.102 µg/mL) in [11]; 0.03 µM (≈ 0.0277 µg/mL) in assay [12]. Moreover, the MIC95 was 0.09 µM (≈ 0.0832 µg/mL) in assay [13]; 0.14 µM (≈ 0.129 µg/mL) in [14]; 0.27 µM (≈ 0.25 µg/mL) in assay [15]; 1.8 µM (≈ 1.66 µg/mL) in assay [17]; 0.18 µM (≈ 0.166 µg/mL) in assay [18]; 0.23 µM (≈ 0.213 µg/mL) in [19]. Further, the MIC95 in [21] was determined as 2.16 µM (≈ 2 µg/mL); in assay [24] it was 0.03 µM (≈ 0.0277 µg/mL).

Source of the values: ChEMBL document CHEMBL1157589, “Antifungal 3,5-disubstituted furanones: From 5-acyloxymethyl to 5-alkylidene derivatives” (Bioorg Med Chem, 2010).
